Structures are written as SMILES. pIC50: −log10 of the molar value. Activity calls are given as the source filed them. The calls are words filed in the database; no cut-off is given here.

A short description of data set [1]: Antiglycation activity assessed as inhibition of advanced glycation end product formation after 7 days by spectrofluorometric analysis. Type of data set: physicochemical. The gist of the method: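 Bovine serum albumin (10 mg/mL) in 50 mM phosphate buffer pH 7.4 with 0.02% sodium azide was mixed with 0.2 M fructose/glucose solution and serially diluted compound, with aminoguanidine as positive control. Samples were incubated 7 days at 37 °C and fluorescence read at ex 350/em 450 nm, in triplicate. IC50 came from least-squares regression of log concentration against remaining activity.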

For data set [2], the species on record is Danio rerio. The experiment in a line: Antidiabetic retinopathic activity in zebrafish flk:EGFP transgenic embryo assessed as reduction of high glucose-induced dilation of hyaloidretinal vessels at 10 to 20 uM treated 1 day post fertilization to 6 days post fertilization. Type of data set: functional, organism-based. In outline: (§1)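 flk:EGFP transgenic embryos, five per well, were kept from 1 dpf in egg water with 30 mM glucose plus compound (10 or 20 μM) until 6 dpf. They were then fixed in 4% PFA, and lenses were isolated with the optic disc up and imaged by fluorescence. Diameters were taken in 3–4 main branches up to the first sub-branch. Percentage inhibition = [1 − (Tn − Cav)/(HGav − Cav)] × 100, from three independent experiments.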

For data set [3], the species on record is Danio rerio. The experiment in a line: Antidiabetic retinopathic activity in zebrafish flk:EGFP transgenic embryo assessed as reduction of high glucose-induced dilation of hyaloidretinal vessels at 20 uM treated 1 day postfertilization to 6 days postfertilization relative to control. It counts as functional. Set-up: scale not given: the % may be the effect or the level left. In outline: as §1

The species entered for data set [4] is Danio rerio. The experiment in a line: Antidiabetic retinopathic activity in zebrafish flk:EGFP transgenic embryo assessed as reduction of high glucose-induced dilation of hyaloidretinal vessels at 10 uM treated 1 day postfertilization to 6 days postfertilization relative to control. It counts as functional. Further details: scale not given: the % may be the effect or the level left. The gist of the method: as §1

Data set [5] is filed under the species Danio rerio. The experiment in a line: Toxicity in zebrafish flk:EGFP transgenic embryo at 10 to 20 uM treated 1 day post fertilization to 6 days post fertilization. It counts as organism-based. As to conditions: in vivo.

As a reminder, the pIC50 is the IC50 on a negative log10 scale, so that one unit is a factor of ten. Consider `Oc1cc(O)c2c(c1)O[C@H](c1ccc(O)c(O)c1)[C@H](O)C2` [(-)-EPICATECHIN], for which the pIC50 in data set [1] is 4.87.
`O=C(O[C@@H]1Cc2c(O)cc(O)cc2O[C@@H]1c1ccc(O)c(O)c1)c1cc(O)c(O)c(O)c1` [EPICATECHIN GALLATE]: in data set [1], the negative logarithm of the IC50 (pIC50) was 4.82.
As for `Oc1ccc([C@@H]2Oc3c(c(O)cc4c3[C@@H]3c5c(O)cc(O)cc5O[C@](c5ccc(O)cc5)(O4)[C@H]3O)C[C@H]2O)cc1`, in the data set filed under Danio rerio [2], the outcome was Active. For the same molecule, the pIC50 in data set [1] is 4.46.
On to `Oc1ccc([C@H]2Oc3c(c(O)cc4c3[C@@H]3c5c(O)cc(O)cc5O[C@](c5ccc(O)cc5)(O4)[C@H]3O)C[C@@H]2O)cc1`, for which the result in the data set filed under Danio rerio [2] was Active. Further, the pIC50 in data set [1] is 4.47.
Turning to `N=C(N)NN` [PIMAGEDINE], the pIC50 in data set [1] was 3.02.
`Oc1ccc([C@@H]2Oc3c(c(O)cc4c3[C@@H]3c5c(O)cc6c(c5O[C@](c5ccc(O)cc5)(O4)[C@H]3O)[C@@H]3c4c(O)cc(O)cc4O[C@](c4ccc(O)cc4)(O6)[C@H]3O)C[C@H]2O)cc1`: the result in the data set listed under Danio rerio [2] was Active. Besides, the negative logarithm of the IC50 (pIC50) in data set [1] is 4.40.
Take `Oc1ccc([C@@]23Oc4cc(O)cc(O)c4[C@@H](c4c(cc(O)c5c4O[C@H](c4ccc(O)c(O)c4)[C@@H](O)C5)O2)[C@@H]3O)cc1`: the Activity in the data set listed under Danio rerio [3] came to 104%. Further, in data set [1], the pIC50 is 4.85.
As to `Oc1ccc([C@@H]2Oc3c(c(O)cc4c3[C@@H]3c5c(O)cc6c(c5O[C@](c5ccc(O)c(O)c5)(O4)[C@H]3O)[C@@H]3c4c(O)cc(O)cc4O[C@](c4ccc(O)cc4)(O6)[C@H]3O)C[C@H]2O)cc1`, the results for the Activity in the data set filed under Danio rerio [4], in the data set filed under Danio rerio [3] and in the data set filed under Danio rerio [5] were 157.7%, 164.1% and “Non-toxic”, respectively. The negative-log IC50 (pIC50) in data set [1] is 4.76.
On to `OC[C@H]1O[C@@H](O[C@@H]2Cc3c(O)cc4c(c3O[C@H]2c2ccc(O)cc2)[C@@H]2c3c(O)cc(O)cc3O[C@](c3ccc(O)cc3)(O4)[C@H]2O)[C@H](O)[C@@H](O)[C@@H]1O`, for which the result in the data set filed under Danio rerio [2] was Active. Also, the negative-log IC50 (pIC50) in data set [1] was 4.49.

Values taken from ChEMBL document CHEMBL2429848, “Proanthocyanidins from Spenceria ramalana and their effects on AGE formation in vitro and hyaloid-retinal vessel dilation in larval zebrafish in vivo” (J Nat Prod, 2013).
